Data as given in article PMC7199185 (ACS applied materials & interfaces, 2019).
≈ marks a conversion by molar mass, not a printed value.

Tests used:
E coli K12 biofilm = assay: Biofilm formation inhibition, crystal violet staining; assay type: cell-based, Escherichia coli; conditions: at 2 ug/mL
[1] = system: HCEC (Immortalized Human Colonic Epithelial Cell); assay type: cell-based; conditions: 24 h
[2] = system: Acinetobacter baumannii ATCC 19606; assay type: cell-based; conditions: ATCC 19606, pH 7
[3] = system: Cryptococcus neoformans var. grubii H99 ATCC 20882; assay type: cell-based; conditions: ATCC 20882, pH 7
[4] = system: Escherichia coli ATCC 25922; assay type: cell-based; conditions: ATCC 25922, pH 7
[5] = system: Staphylococcus aureus ATCC 43300 MRSA; assay type: cell-based; conditions: ATCC 43300, pH 7
Zeta potential = assay type: physicochemical; conditions: Aqueous solution of 2 mmolar concentration in pH 7
[6] = system: HaCaT (Immortalized Human Keratinocyte); assay type: cell-based; conditions: 24 h
[7] = system: Klebsiella pneumoniae ATCC 700603; assay type: cell-based; conditions: ATCC 700603, pH 7
[8] = system: Psedomonas aeruginosa ATCC 27853; assay type: cell-based, Pseudomonas aeruginosa; conditions: ATCC 27853, pH 7
[9] = system: Candida albicans ATCC 90028; assay type: cell-based; conditions: ATCC 90028, pH 7
S. aureus JE2 biofilm = assay: Biofilm formation inhibition, crystal violet staining; assay type: cell-based, Staphylococcus aureus; conditions: at MIC
Outline: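 S. aureus JE2 initial inocula were exposed to test compound in two-fold dilutions from 16 to 4 μg/mL, with vancomycin or gentamicin at 4 to 1 μg/mL as comparators. Biofilm formed was quantified by crystal violet staining.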

CNC(C)C1CCC(N)C(OC2C(N)CC(N)C(OC3OCC(C)(O)C(NC)C3O)C2O)O1 (stereo not shown) [Gen, Gentamicin]
reduction of E coli biofilm formation (E coli K12 biofilm): about 54. 3%

CCCCCCCC(=O)NCCCC[C@H](NC(=O)CCCCCCC)C(=O)N[C@@H](CCCCN)C(=O)N[C@@H](CCCCN)C(=O)N[C@@H](CCCCN)C(=O)N[C@@H](CCCCN)C(=O)N[C@@H](CCCCN)C(N)=O [PA 8]
IC50 HCEC [1]: 19.3 µg/mL (≈ 18.6 µM) | MIC Ab (A. baumannii ATCC 19606) [2]: >32 µg/mL | MIC Cn (C. neoformans var. grubii H99 ATCC 20882) [3]: >32 µg/mL | MIC Ec (E. coli ATCC 25922) [4]: >32 µg/mL | MIC Sa (S. aureus ATCC 43300 MRSA) [5]: >32 µg/mL | Zeta potential (Zeta potential): 18.83 ± 1.69 mV | IC50 HaCaT [6]: 40.4 µg/mL (≈ 38.9 µM) | MIC Kp (K. pneumoniae ATCC 700603) [7]: >32 µg/mL | MIC Pa (P. aeruginosa ATCC 27853) [8]: >32 µg/mL | MIC Ca (C. albicans ATCC 90028) [9]: >32 µg/mL

CCCCCCCCCCCCCCCCCC(=O)NCCCC[C@H](NC(=O)CCCCCCCCCCCCCCCCC)C(=O)N[C@@H](CCCCN)C(=O)N[C@@H](CCCCN)C(=O)N[C@@H](CCCCN)C(=O)N[C@@H](CCCCN)C(=O)N[C@@H](CCCCN)C(N)=O [PA 9]
Zeta potential (Zeta potential): 41.40 ± 1.05 mV

CN[C@H](CC(C)C)C(=O)N[C@H]1C(=O)N[C@@H](CC(N)=O)C(=O)N[C@H]2C(=O)N[C@H]3C(=O)N[C@H](C(=O)N[C@H](C(=O)O)c4cc(O)cc(O)c4-c4cc3ccc4O)[C@H](O)c3ccc(c(Cl)c3)Oc3cc2cc(c3O[C@@H]2O[C@H](CO)[C@@H](O)[C@H](O)[C@H]2O[C@H]2C[C@](C)(N)[C@H](O)[C@H](C)O2)Oc2ccc(cc2Cl)[C@H]1O [Van, Vancomycin]
reduction of MRSA biofilm formation (S. aureus JE2 biofilm): up to 92.80 ± 0.68%
